Converted amounts (≈) assume the structure as drawn.
Key:
Assay type in all cases: functional
Conditions in all cases: time 5 day
[1] = tested on: Mycobacterium tuberculosis; test: Antitubercular activity against rifampicin resistant Mycobacterium tuberculosis HN878 harboring RpoBH455D mutant assessed as bacterial growth inhibition measured after 5 days by serial dilution method
Procedure, shortened: (§1)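 Strains grown in Middlebrook 7H9 with OADC supplement and 0.05% w/v Tween 80. Compounds tested as 10-point 2-fold serial dilutions. Growth read as OD590 after 5 days in 7H9-OADC-Tw. Levenberg-Marquardt curve fitting gave MIC90, the concentration inhibiting growth by 90% relative to controls. Run in triplicate.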

[2] = tested on: Mycobacterium tuberculosis H37Rv; test: Antitubercular activity against rifampicin resistant Mycobacterium tuberculosis H37Rv harboring RpoBS522L mutant assessed as bacterial growth inhibition measured after 5 days by serial dilution method; procedure, shortened: as §1
[3] = tested on: Mycobacterium tuberculosis; test: Antitubercular activity against rifampicin resistant Mycobacterium tuberculosis ATCC 35838 harboring RpoBS531L mutant assessed as bacterial growth inhibition measured after 5 days by serial dilution method; procedure, shortened: as §1

Row | Compound | MIC90 [1] | MIC90 [2] | MIC90 [3]
1 | CO[C@H]1/C=C/O[C@@]2(C)Oc3c(C)c(O)c4c(O)c(c(CNCCc5ccc(O)cc5)c(O)c4c3C2=O)NC(=O)/C(C)=C\C=C\[C@H](C)[C@H](O)[C@@H](C)[C@@H](O)[C@@H](C)[C@H](OC(C)=O)[C@@H]1C | >20 µM | 5.8 µM (≈ 4.91 µg/mL) | >20 µM
2 | NNC(=O)c1ccncc1 [ISONIAZID] | 0.62 µM (≈ 0.085 µg/mL) | 0.29 µM (≈ 0.0398 µg/mL) | 0.55 µM (≈ 0.0754 µg/mL)
3 | COC(=O)c1ccc(CNCc2c3c(O)c4c(O)c(C)c5c(c4c2O)C(=O)[C@@](C)(O/C=C/[C@H](OC)[C@@H](C)[C@@H](OC(C)=O)[C@H](C)[C@H](O)[C@H](C)[C@@H](O)[C@@H](C)/C=C/C=C(/C)C(=O)N3)O5)cc1 | >20 µM | 7.7 µM (≈ 6.74 µg/mL) | >20 µM
4 | CO[C@H]1/C=C/O[C@@]2(C)Oc3c(C)c(O)c4c(O)c(c(/C=N/N5CCN(C)CC5)c(O)c4c3C2=O)NC(=O)/C(C)=C\C=C\[C@H](C)[C@H](O)[C@@H](C)[C@@H](O)[C@@H](C)[C@H](OC(C)=O)[C@@H]1C [RIFAMPIN] | >8 µM | >8 µM | >8 µM
5 | CO[C@H]1/C=C/O[C@@]2(C)Oc3c(C)c(O)c4c(O)c(c(CNCc5ccncc5)c(O)c4c3C2=O)NC(=O)/C(C)=C\C=C\[C@H](C)[C@H](O)[C@@H](C)[C@@H](O)[C@@H](C)[C@H](OC(C)=O)[C@@H]1C | >20 µM | 6.7 µM (≈ 5.48 µg/mL) | >20 µM
6 | CO[C@H]1/C=C/O[C@@]2(C)Oc3c(C)c(O)c4c(O)c(c(CNCc5ccccc5)c(O)c4c3C2=O)NC(=O)/C(C)=C\C=C\[C@H](C)[C@H](O)[C@@H](C)[C@@H](O)[C@@H](C)[C@H](OC(C)=O)[C@@H]1C | 9.9 µM (≈ 8.09 µg/mL) | 12 µM (≈ 9.8 µg/mL) | >20 µM
7 | CO[C@H]1/C=C/O[C@@]2(C)Oc3c(C)c(O)c4c(O)c(c(CNCc5cccs5)c(O)c4c3C2=O)NC(=O)/C(C)=C\C=C\[C@H](C)[C@H](O)[C@@H](C)[C@@H](O)[C@@H](C)[C@H](OC(C)=O)[C@@H]1C | 14 µM (≈ 11.5 µg/mL) | 8 µM (≈ 6.58 µg/mL) | >20 µM
8 | CO[C@H]1/C=C/O[C@@]2(C)Oc3c(C)c(O)c4c(O)c(c(CNCc5ccco5)c(O)c4c3C2=O)NC(=O)/C(C)=C\C=C\[C@H](C)[C@H](O)[C@@H](C)[C@@H](O)[C@@H](C)[C@H](OC(C)=O)[C@@H]1C | 16 µM (≈ 12.9 µg/mL) | >20 µM | >20 µM
9 | CO[C@H]1/C=C/O[C@@]2(C)Oc3c(C)c(O)c4c(O)c(c(CNCc5ccc(S(C)(=O)=O)cc5)c(O)c4c3C2=O)NC(=O)/C(C)=C\C=C\[C@H](C)[C@H](O)[C@@H](C)[C@@H](O)[C@@H](C)[C@H](OC(C)=O)[C@@H]1C | >20 µM | 3.2 µM (≈ 2.86 µg/mL) | >20 µM
10 | CO[C@H]1/C=C/O[C@@]2(C)Oc3c(C)c(O)c4c(O)c(c(CNCCc5c[nH]c6ccccc56)c(O)c4c3C2=O)NC(=O)/C(C)=C\C=C\[C@H](C)[C@H](O)[C@@H](C)[C@@H](O)[C@@H](C)[C@H](OC(C)=O)[C@@H]1C | >20 µM | 3.1 µM (≈ 2.7 µg/mL) | >20 µM
11 | CO[C@H]1/C=C/O[C@@]2(C)Oc3c(C)c(O)c4c(O)c(c(CN5CCN(CCO)CC5)c(O)c4c3C2=O)NC(=O)/C(C)=C\C=C\[C@H](C)[C@H](O)[C@@H](C)[C@@H](O)[C@@H](C)[C@H](OC(C)=O)[C@@H]1C | >20 µM | 4.7 µM (≈ 3.95 µg/mL) | >20 µM
